In ChEMBL document CHEMBL1139840, “Design and synthesis of glycoside inhibitors of glioma and melanoma growth” (2007) one finds IC50 data, which are given here for 27 compounds.

In test [1] the test system is A-375. Briefly: Antimitotic activity against human A375 cells by [3H]thymidine incorporation assay. The note with it: A-375, 24 h, read-out: ID50 (the source's name). The class given is functional. In a few lines: (§1)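 Cells seeded at 1 × 10⁴/well in DMEM with 10% FCS and left 6 h to attach, then serum-starved 36 h. Compounds added in DMEM with 1% FCS, in triplicate, for 24 h. A 6 h [³H]thymidine pulse (0.5 µCi/well) followed, then SDS lysis and scintillation counting. % inhibition was scaled between 10% FCS (high) and serum-free (low) controls. ID₅₀ came from sigmoidal fits of triplicate dose-response data.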

Test [2] deals with C6. Briefly: Antimitotic activity against rat C6 cells by [3H]thymidine incorporation assay. It counts as functional. The conditions noted are these: C6, 24 h, read-out: ID50 (the source's name). In outline: as §1
A short description of test [3]: Antimitotic activity against human U373 cells by [3H]thymidine incorporation assay. The conditions noted are these: U373 MG, read-out: ID50 (the source's name). It counts as functional, U-373MG ATCC.
Test [4] is described as follows: Antimitotic activity against rat stromal cells by [3H]thymidine incorporation assay. It counts as functional. The conditions noted are these: read-out: ID50 (the source's name).

On to `CCCCCCCCCCCCCCCCO[C@H]1O[C@H](COCC(CO)(CO)COS(=O)(=O)O)[C@@H](O)[C@H](O)[C@H]1NC(=O)CCCC`, for which the IC50 in test [1] worked out at 2.3 µM; in test [2], 11 µM; in test [3] it was 3.2 µM.

As to `CC(=O)N[C@H]1[C@@H](OCCCCc2ccccc2)O[C@H](CO)[C@@H](O)[C@@H]1O`, the IC50 in test [1], in test [2] and in test [3] was more than 50 µM in each case.

Regarding `CCCCCCCCO[C@H]1O[C@H](CO)[C@@H](O)[C@H](O)[C@H]1NC(C)=O`, the IC50 in test [1], in test [2] and in test [3] was more than 50 µM throughout.

As to `CC(=O)N[C@H]1[C@@H](OCc2ccccc2)O[C@H](CO)[C@@H](O)[C@@H]1O`, the IC50 in test [1], in test [2] and in test [3] was more than 50 µM each time.

Consider `CCCCC(=O)N[C@H]1[C@@H](OCCc2ccccc2)O[C@H](COCC(CO)(CO)COS(=O)(=O)O)[C@@H](O)[C@@H]1O`, for which the IC50 in test [1] was 9.3 µM; in test [2], 8.6 µM; in test [3] it was 6.7 µM.

With `CCCCCCCCCCCCCCCCO[C@H]1O[C@H](CO)[C@@H](O)[C@H](O)[C@H]1NC(C)=O`, the results for the IC50 in test [1], in test [2] and in test [3] were 29.3 µM, 13 µM and more than 50 µM, respectively.

For `CCCCCCCCO[C@H]1O[C@H](CO)[C@@H](O)[C@H](O)[C@H]1NC(=O)c1ccccc1`, the IC50 in test [1], in test [2] and in test [3] was more than 50 µM each time.

On to `CCCCCCCCCCCCCCCCO[C@H]1O[C@H](COCC(O)CO)[C@@H](O)[C@H](O)[C@H]1NC(=O)CCCC` (stereo not given in full), for which the IC50 in test [1] was found to be 3 µM; in test [3], 4.6 µM.

Turning to `CCCCCCCCCCCCCCCCO[C@H]1O[C@H](COCC(CO)(CO)CO)[C@@H](O)[C@H](O)[C@H]1NC(=O)CCCC`, the IC50 in test [1] was 17 µM; in test [2], 18.3 µM; in test [3] it was 27.3 µM.

Take `CCCCCCCCCCCCCCCCO[C@H]1O[C@H](COC[C@H](O)CO)[C@@H](O)[C@H](O)[C@H]1NC(=O)CCCC`: the IC50 in test [1] came out at 2.2 µM; in test [3], 4.9 µM.

Regarding `C=CCCC(=O)N[C@H]1[C@@H](OCCCCCCCCCCCCCCCC)O[C@H](CO)[C@@H](O)[C@@H]1O`, the IC50 in test [1], in test [2] and in test [3] was more than 50 µM each time.

As for `CCCCCCCC/C=C\CCCCCCCC(=O)N[C@H]1[C@@H](OCCCCCCCC)O[C@H](CO)[C@@H](O)[C@@H]1O`, the IC50 came to 6 µM in test [1], 12 µM in test [2] and 13.3 µM in test [3].

With `C=CCCC(=O)N[C@H]1[C@@H](OCCc2ccccc2)O[C@H](COS(=O)(=O)O)[C@@H](O)[C@@H]1O`, the IC50 in test [1], in test [2] and in test [3] was more than 50 µM each time.

In the case of `C=CCCC(=O)N[C@H]1[C@@H](OCCc2ccccc2)O[C@H](CO)[C@@H](O)[C@@H]1OS(=O)(=O)O`, the IC50 in test [1], in test [2] and in test [3] was more than 50 µM throughout.

With `C=CCCC(=O)N[C@H]1[C@@H](OCCCCCCCCCCCCCCCC)O[C@H](CO)[C@@H](O)[C@@H]1OS(=O)(=O)O`, the IC50 in test [1] turned out to be 7.2 µM; in test [2] it was 22.6 µM; in test [3], 33 µM.

On to `CCCCCCCC/C=C\CCCCCCCCO[C@H]1O[C@H](COS(=O)(=O)O)[C@@H](O)[C@H](O)[C@H]1NC(C)=O`, for which the IC50 in test [4] was determined as 40 µM; in test [1], 0.6 µM; in test [2] it was 13 µM; in test [3], 13 µM.

Regarding `CCCCCCCC/C=C\CCCCCCCC(=O)N[C@H]1[C@@H](OCCCCCCCC)O[C@H](COCC(CO)(CO)CO)[C@@H](O)[C@@H]1O`, the IC50 in test [1] came to 13.3 µM; in test [2], 11.9 µM; in test [3] it was 20.6 µM.

For `CC(=O)N[C@H]1[C@@H](OCCc2ccccc2)O[C@H](CO)[C@@H](O)[C@@H]1O`, the IC50 in test [1], in test [2] and in test [3] was more than 50 µM each time.

On to `CCCCCCCC/C=C\CCCCCCCC(=O)N[C@H]1[C@@H](OCCCCCCCC)O[C@H](CO)[C@@H](O)[C@@H]1OS(=O)(=O)O`, for which the IC50 stood at 16 µM in test [1], 5.4 µM in test [2] and 15.6 µM in test [3].

In the case of `CCCCCCCC/C=C\CCCCCCCC(=O)N[C@H]1[C@@H](OCCCCCCCC)O[C@H](COS(=O)(=O)O)[C@@H](O)[C@@H]1O`, the IC50 in test [1] turned out to be 15.6 µM; in test [2] it was 5.6 µM; in test [3], 12.6 µM.

Regarding `CCCCCCCCCCCCCCCCO[C@H]1O[C@H](COC[C@@H](O)CO)[C@@H](O)[C@H](O)[C@H]1NC(=O)CCCC`, the IC50 amounted to 3.4 µM in test [1] and 5.6 µM in test [3].

On to `CCCCC(=O)N[C@H]1[C@@H](OCCc2ccccc2)O[C@H](COCC(CO)(CO)CO)[C@@H](O)[C@@H]1O`, for which the IC50 in test [1], in test [2] and in test [3] was more than 50 µM in each case.

Take `CCCCCCCC/C=C\CCCCCCCCO[C@H]1O[C@H](CO)[C@@H](O)[C@H](O)[C@H]1NC(C)=O`: the IC50 was 10 µM in test [4], 4.8 µM in test [1], 1.3 µM in test [2] and 4.6 µM in test [3].

`CCCCCCCC/C=C\CCCCCCCCO[C@H]1O[C@H](CO)[C@@H](O)[C@H](OS(=O)(=O)O)[C@H]1NC(C)=O`: the IC50 in test [1] was 2.1 µM; in test [2], 12.3 µM; in test [3] it was 9.6 µM.

As for `C=CCCC(=O)N[C@H]1[C@@H](OCCc2ccccc2)O[C@H](CO)[C@@H](O)[C@@H]1O`, the IC50 in test [1], in test [2] and in test [3] was more than 50 µM each time.

For the compound `CCCCC(=O)N[C@H]1[C@@H](OCCc2ccccc2)O[C@H](COCC(O)CO)[C@@H](O)[C@@H]1O` (mixture of isomers), the IC50 in test [1], in test [2] and in test [3] was more than 50 µM throughout.

On to `CCCCCCCCCCCCCCCCO[C@H]1O[C@H](COCC(O)CO)[C@@H](O)[C@H](O)[C@H]1NC(=O)CCCCCCCCCCCCCCC` (mixture of isomers), for which the IC50 in test [1] was found to be 9.3 µM; in test [2], 2.6 µM; in test [3] it was 3.3 µM.
